Experimental data taken from ChEMBL document CHEMBL4811229, “Leveraging Peptaibol Biosynthetic Promiscuity for Next-Generation Antiplasmodial Therapeutics” (J Nat Prod, 2021).
≈ marks a conversion by molar mass, not a printed value. Where a SMILES comes first, the peptide text is derived from it. [ ]: non-standard residue; d: D form. The star is where a group is joined. X1 = CC(C)C[C@@H](C[N+]1=C2CCCN2CCC1)N*; Pip = O=C(O)[C@@H]1CCCCN1; Iva = CC[C@](C)(N)C(=O)O; Aib = CC(C)(N)C(=O)O; βAla = NCCC(=O)O

Experiments:
[1] = tested on: Plasmodium falciparum; experiment: Antiplasmodial activity against Plasmodium falciparum assessed as parasite growth inhibition; assay type: functional
[2] = tested on: Plasmodium falciparum; experiment: Antiplasmodial activity against multidrug-resistant Plasmodium falciparum Dd2 infected in human A-positive erythrocytes assessed as reduction in parasitemia incubated for 72 hrs by fluorescence-based SYBR-Green-1 assay; assay type: functional, organism-based; details: Dd2, Erythrocyte
[3] = tested on: HepG2; experiment: Cytotoxicity against human HepG2 cells assessed as decrease in cell viability measured after 48 hrs by MTS assay; assay type: cell-based; details: HepG2, 48 h
Method in brief: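 After 48 h at 37 °C and 5% CO2, MTS was added for 4 h and absorbance read at 490 nm. Values were normalized to Triton X-100-lysed wells (0% growth) and untreated wells. EC50 is the mean of triplicate experiments.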

[4] = Selectivity index, ratio of EC50 for human HepG2 cells to EC50 for antiplasmodial activity against multidrug-resistant Plasmodium falciparum Dd2 infected in human A-positive erythrocytes; assay type: toxicity, cell-based; details: read-out: Ratio EC50
[5] = tested on: Plasmodium falciparum; experiment: Antiplasmodial activity against chloroquine-resistant Plasmodium falciparum K1 infected in human erythrocytes assessed as parasite growth inhibition; assay type: functional, organism-based; details: K1, Erythrocyte
[6] = tested on: Plasmodium falciparum; experiment: Antiplasmodial activity against chloroquine-resistant Plasmodium falciparum FCR3 infected in human erythrocytes assessed as parasite growth inhibition; assay type: functional, organism-based; details: FCR-3/Gambia, Erythrocyte

Work on `CCC(=O)CCCCC[C@@H]1NC(=O)[C@H]2CCCCN2C(=O)[C@H]([C@@H](C)CC)NC(=O)[C@H](Cc2cn(OC)c3ccccc23)NC1=O` [APICIDIN] yielded an MIC [1] of 0.19 µM (≈ 0.119 µg/mL).

Work on `CC[C@H](C)[C@H](NC(=O)[C@H](CO)NC(=O)[C@@H]1CCCN1C(=O)C(C)(C)NC(=O)[C@H](CC(C)C)NC(=O)[C@H](CC(N)=O)NC(=O)C(C)(C)NC(C)=O)C(=O)NC(C)(C)C(=O)N1CCC[C@H]1C(=O)NC(C)(C)C(=O)N[C@@H](CC(C)C)C(=O)NC(C)(C)C(=O)N1CCC[C@H]1C(=O)N[C@H](CO)CC(C)C` (HELM PEPTIDE1{[ac].[Aib].N.L.[Aib].P.S.I.[Aib].P.[Aib].L.[Aib].P.[CC(C)C[C@@H](CO)N[*:1]]}$$$$V2.0) yielded an EC50 [2] of 630 nM, an EC50 [3] greater than 25000 nM and a selectivity ratio [4] greater than 40.

With `CC[C@](C)(NC(=O)[C@H](CC(C)C)NC(=O)[C@H](C)NC(=O)C(C)(C)NC(=O)[C@@H]1CCCCN1C(=O)C(C)(C)NC(=O)C(C)(C)NC(=O)CNC(=O)CCNC(=O)[C@H](CC(C)C)NC(=O)C(C)(C)NC(=O)[C@](C)(CC)NC(=O)[C@@H]1CCCCN1C(=O)C(C)(C)NC(=O)[C@@H]1CCCCN1C(C)=O)C(=O)N[C@@H](CC(C)C)C[N+]1=C2CCCN2CCC1` [EFRAPEPTIN G] (Ac-[Pip][Aib][Pip][Iva][Aib]L[βAla]G[Aib][Aib][Pip][Aib]AL[Iva]-X1) the EC50 [2] was 460 nM, the EC50 [3] was greater than 25000 nM and the selectivity ratio [4] was greater than 54.

Molecule `CC[C@H](C)[C@H](NC(=O)C(C)(C)NC(=O)[C@H](CCC(N)=O)NC(=O)C(C)(C)NC(=O)C(C)(C)NC(=O)[C@H](C)NC(=O)[C@H](C)NC(=O)[C@H](C)NC(=O)C(C)(C)NC(C)=O)C(=O)NC(C)(C)C(=O)NCC(=O)N[C@@H](CC(C)C)C(=O)NC(C)(C)C(=O)N1CCC[C@H]1C(=O)N[C@H](C(=O)NC(C)(C)C(=O)N[C@](C)(CC)C(=O)N[C@@H](CCC(N)=O)C(=O)N[C@@H](CCC(N)=O)C(=O)N[C@H](CO)Cc1ccccc1)C(C)C` has an EC50 [2] of 520 nM, an EC50 [3] of 3350 nM and a selectivity ratio [4] of 6.

In the case of `CC(=O)NC(C)(C)C(=O)N[C@@H](CC(N)=O)C(=O)N[C@@H](CC(C)C)C(=O)NC(C)(C)C(=O)N1CCC[C@H]1C(=O)N[C@@H](CO)C(=O)N[C@H](C(=O)NC(C)(C)C(=O)N1CCC[C@H]1C(=O)NC(C)(C)C(=O)N[C@@H](CC(C)C)C(=O)NC(C)(C)C(=O)N1CCC[C@H]1C(=O)N[C@H](CO)CC(C)C)C(C)C` (HELM PEPTIDE1{[ac].[Aib].N.L.[Aib].P.S.V.[Aib].P.[Aib].L.[Aib].P.[CC(C)C[C@@H](CO)N[*:1]]}$$$$V2.0), the EC50 [2] is reported as 710 nM, the EC50 [3] is reported as greater than 25000 nM and the selectivity ratio [4] is reported as greater than 35.

Molecule `CCCCCCC/C=C\CCCCCCCC(=O)N[C@H](C(=O)N1C[C@H](C)C[C@H]1C(=O)N[C@H](C(=O)N[C@@H](CC(N)=O)C(N)=O)C(C)C)[C@@H](C)O` (HELM PEPTIDE1{[CCCCCCC/C=C\CCCCCCCC(=O)[*:2]].T.[C[C@@H]1C[C@@H](C(=O)[*:2])N([*:1])C1].V.N.[am]}$$$$V2.0) has an EC50 [5] of 150 nM and an EC50 [6] of 150 nM.

With `CC[C@@](C)(NC(=O)[C@@H]1CCCN1C(=O)C(C)(C)NC(=O)[C@@H](NC(=O)[C@H](CO)NC(=O)[C@@H]1CCCN1C(=O)C(C)(C)NC(=O)[C@H](CC(C)C)NC(=O)[C@H](CC(N)=O)NC(=O)C(C)(C)NC(C)=O)C(C)C)C(=O)N[C@@H](CC(C)C)C(=O)NC(C)(C)C(=O)N1CCC[C@H]1C(=O)N[C@H](CO)CC(C)C` (HELM PEPTIDE1{[ac].[Aib].N.L.[Aib].P.S.V.[Aib].P.[CC[C@@](C)(N[*:1])C(=O)[*:2]].L.[Aib].P.[CC(C)C[C@@H](CO)N[*:1]]}$$$$V2.0) the EC50 [2] was 560 nM, the EC50 [3] was greater than 25000 nM and the selectivity ratio [4] was greater than 45.

For `CC[C@H](C)[C@H](NC(=O)[C@H](C)NC(=O)[C@@H]1CCCN1C(=O)C(C)(C)NC(=O)[C@H](CC(C)C)NC(=O)[C@H](CC(N)=O)NC(=O)C(C)(C)NC(C)=O)C(=O)NC(C)(C)C(=O)N1CCC[C@H]1C(=O)NC(C)(C)C(=O)N[C@@H](CC(C)C)C(=O)NC(C)(C)C(=O)N1CCC[C@H]1C(=O)N[C@H](CO)CC(C)C` (HELM PEPTIDE1{[ac].[Aib].N.L.[Aib].P.A.I.[Aib].P.[Aib].L.[Aib].P.[CC(C)C[C@@H](CO)N[*:1]]}$$$$V2.0), the EC50 [2] was 420 nM, the EC50 [3] was greater than 25000 nM and the selectivity ratio [4] was greater than 60.

In the case of `CCCCCCC/C=C\CCCCCCCC(=O)N[C@H](C(=O)N1C[C@H](C)C[C@H]1C(=O)N[C@H](C(=O)N[C@@H](CC(N)=O)C(=O)N[C@@H](C)[C@H]1N[C@@H](CO)[C@H](O)[C@@H](CCCCCCCCCCCCC)O1)C(C)C)[C@@H](C)O`, the EC50 [5] is reported as 150 nM and the EC50 [6] is reported as 150 nM.

In the case of `CCCCCCCC(=O)NC(C)(C)C(=O)NCC(=O)N[C@@H](CC(C)C)C(=O)NC(C)(C)C(=O)NCC(=O)NCC(=O)N[C@@H](CC(C)C)C(=O)NC(C)(C)C(=O)NCC(=O)N[C@H](C(=O)N[C@H](CO)CC(C)C)[C@@H](C)CC`, the EC50 [2] is reported as 930 nM, the EC50 [3] is reported as 8090 nM and the selectivity ratio [4] is reported as 9.

Work on `CC[C@H](C)[C@H](NC(=O)[C@H](C)NC(=O)[C@@H]1CCCN1C(=O)C(C)(C)NC(=O)[C@H](CC(C)C)NC(=O)[C@H](CCC(N)=O)NC(=O)C(C)(C)NC(C)=O)C(=O)NC(C)(C)C(=O)N1CCC[C@H]1C(=O)NC(C)(C)C(=O)N[C@@H](CC(C)C)C(=O)N[C@](C)(CC)C(=O)N1CCC[C@H]1C(=O)N[C@H](CO)CC(C)C` yielded an EC50 [2] of 630 nM, an EC50 [3] greater than 25000 nM and a selectivity ratio [4] greater than 40.
